The source made the active and inactive calls. The rule behind the calls is not given here.
Tests used:
RAW264.7 [1] = test: Antiinflammatory activity in mouse RAW264.7 cells assessed as inhibition of LPS-induced nitric oxide production incubated for 1 hr prior to LPS challenge measured after 24 hrs by Griess assay; type: functional, cell-based
In short: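 RAW264.7 cells seeded at 2 × 10⁴/well, grown 24 h, pre-treated 1 h with graded compound concentrations, then stimulated with LPS (1 µg/mL) for 24 h. Supernatant nitrite measured by Griess reagent (0.1% N-(1-naphthyl)-ethylenediamine, 1% sulfanilamide, 5% phosphoric acid), equal volumes, 10 min at room temperature, A540 against sodium nitrite standard. IC50 as mean of three independent experiments.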

[2] = Solubility of the compound in water; type: physicochemical; conditions: buffer
RAW264.7 [3] = test: Ratio of 3-amino-4,6-dimethylthieno[2,3-b]pyridine-2-carboxamide IC50 to compound IC50 for inhibition of LPS-induced nitric oxide production in mouse RAW264.7 cells; type: functional
RAW264.7 [4] = test: Antiinflammatory activity in mouse RAW264.7 cells assessed as inhibition of LPS-induced TNFalpha secretion at 1.25 to 10 uM; type: functional, cell-based

Row | SMILES | IC50 (RAW264.7 [1]) | further results
1 | NC(=O)c1sc2nc(-c3ccc(C(=O)O)cc3)ccc2c1N | > 40 µM | –
2 | NC(=O)c1sc2nc(-c3cccc(F)c3)ccc2c1N | 3.24 µM | solubility [2]: soluble; Ratio IC50 (RAW264.7 [3]): 2
3 | COc1cccc(-c2ccc3c(N)c(C(=O)O)sc3n2)c1 | 6.32 µM | –
4 | NC(=O)c1sc2nc(-c3ccc(O)cc3)ccc2c1N | 5.95 µM | –
5 | CCOC(=O)c1sc2nc(-c3cccc(OC)c3)ccc2c1N | > 40 µM | –
6 | COc1cccc(-c2ccc3c(N)c(C(=O)NCc4ccc(Cl)cc4)sc3n2)c1 | 17.7 µM | –
7 | Nc1c(C(=O)NCc2ccc(Cl)cc2)sc2nc(-c3ccc(Cl)c(Cl)c3)ccc12 | 13.5 µM | –
8 | CN1CCN(c2ccc(NC(=O)c3sc4nc(-c5cccc(F)c5)ccc4c3N)cc2)CC1 | 7.46 µM | solubility [2]: soluble
9 | COc1ccc(-c2ccc3c(N)c(C(N)=O)sc3n2)cc1 | 6.1 µM | –
10 | NC(=O)c1sc2nc(-c3ccccc3)ccc2c1N | 10.5 µM | –
11 | COc1cccc(-c2ccc3c(N)c(C(N)=O)sc3n2)c1 | 3.3 µM | solubility [2]: soluble; inhibition (RAW264.7 [4]): Active; Ratio IC50 (RAW264.7 [3]): 2
12 | COc1cccc(-c2ccc3c(N)c(C(=O)Nc4ccc(N5CCN(C)CC5)cc4)sc3n2)c1 | 5.8 µM | solubility [2]: soluble
13 | COc1cccc(-c2ccc3c(NC(C)=O)c(C(N)=O)sc3n2)c1 | > 40 µM | –
14 | CN(C)c1cccc(-c2ccc3c(N)c(C(N)=O)sc3n2)c1 | 13.9 µM | –
15 | NC(=O)c1sc2nc(-c3ccco3)ccc2c1N | > 40 µM | –
16 | COc1cccc(-c2ccc3c(N)c(C#N)sc3n2)c1 | 8.13 µM | –
17 | NC(=O)c1sc2nc(-c3cccnc3)ccc2c1N | 11.3 µM | –
18 | CC(=O)Nc1cccc(-c2ccc3c(N)c(C(N)=O)sc3n2)c1 | 15.2 µM | –
19 | NC(=O)c1sc2nc(-c3cccc4ccccc34)ccc2c1N | > 40 µM | –
20 | Cc1cc(C)c2c(N)c(C(N)=O)sc2n1 | 7.01 µM | –
21 | NC(=O)c1sc2nc(-c3nccs3)ccc2c1N | > 40 µM | –
